# In ChEMBL document CHEMBL4257453, “Identification of karanjin isolated from the Indian beech tree as a potent CYP1 enzyme inhibitor with cellular efficacy via screening of a natural product repository” (Medchemcomm, 2018):
# Experiments:
# CYP1A1 [1] = molecular target: T1, CYP1A1 (Homo sapiens, UniProt P04798); experiment: Inhibition of recombinant human CYP1A1 expressed in baker's yeast-derived microsomes (Sacchrosomes) at 10 uM using 7-ethoxyresorufin substrate by EROD assay relative to control; details: probe 7-ethoxyresorufin
# T1 sequence (P04798 whole entry): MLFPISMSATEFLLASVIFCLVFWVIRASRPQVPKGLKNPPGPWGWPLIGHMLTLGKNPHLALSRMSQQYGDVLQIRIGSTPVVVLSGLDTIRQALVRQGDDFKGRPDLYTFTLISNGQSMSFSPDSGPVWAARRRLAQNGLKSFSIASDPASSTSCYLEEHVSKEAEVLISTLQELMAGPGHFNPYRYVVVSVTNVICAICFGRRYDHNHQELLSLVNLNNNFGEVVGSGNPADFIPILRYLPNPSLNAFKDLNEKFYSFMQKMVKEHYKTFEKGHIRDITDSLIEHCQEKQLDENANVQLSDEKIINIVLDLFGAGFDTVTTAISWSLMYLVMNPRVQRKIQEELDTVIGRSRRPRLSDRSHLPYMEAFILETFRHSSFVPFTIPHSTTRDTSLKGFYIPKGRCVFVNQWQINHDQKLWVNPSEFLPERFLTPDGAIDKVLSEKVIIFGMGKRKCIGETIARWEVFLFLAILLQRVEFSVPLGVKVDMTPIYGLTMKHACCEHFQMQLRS
# Summary of the method: (§1)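 Yeast microsomes carrying recombinant CYP (Sacchrosomes). Substrates per isoform are 7-ethoxyresorufin, 3-cyano-7-ethoxycoumarin, EOMCC or dibenzylfluorescein, read as endpoint fluorescence. Background from compound-only wells without enzyme is subtracted. Independent triplicate runs; α-naphthoflavone positive control.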
# CYP1A2 = molecular target: T2, CYP1A2 (Homo sapiens, UniProt P05177); experiment: Inhibition of recombinant human CYP1A2 expressed in baker's yeast-derived microsomes (Sacchrosomes) at 10 uM using 3-cyano-7-ethoxycoumarin substrate by EROD assay relative to control; assay type: ADME; details: probe 3-cyano-7-ethoxycoumarin; summary of the method: as §1
# T2 sequence (P05177 whole entry): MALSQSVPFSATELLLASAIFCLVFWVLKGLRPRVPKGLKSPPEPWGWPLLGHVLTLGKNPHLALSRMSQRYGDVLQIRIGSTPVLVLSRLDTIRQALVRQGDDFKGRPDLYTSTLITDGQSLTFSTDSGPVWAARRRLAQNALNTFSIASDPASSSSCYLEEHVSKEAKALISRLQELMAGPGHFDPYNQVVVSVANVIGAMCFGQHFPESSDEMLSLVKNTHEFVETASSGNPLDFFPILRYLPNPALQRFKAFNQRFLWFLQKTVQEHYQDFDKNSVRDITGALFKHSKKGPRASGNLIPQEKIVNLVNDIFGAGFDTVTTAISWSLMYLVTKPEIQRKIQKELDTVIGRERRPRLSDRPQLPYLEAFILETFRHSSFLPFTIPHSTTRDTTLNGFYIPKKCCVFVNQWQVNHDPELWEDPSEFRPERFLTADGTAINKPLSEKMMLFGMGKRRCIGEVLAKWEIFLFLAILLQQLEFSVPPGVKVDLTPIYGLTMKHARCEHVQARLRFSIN
# CYP1B1 = molecular target: T3, CYP1B1 (Homo sapiens, UniProt Q16678); experiment: Inhibition of recombinant human CYP1B1 expressed in baker's yeast-derived microsomes (Sacchrosomes) at 10 uM using 7-ethoxyresorufin substrate by EROD assay relative to control; assay type: ADME; details: probe 7-ethoxyresorufin
# T3 sequence (Q16678 whole entry): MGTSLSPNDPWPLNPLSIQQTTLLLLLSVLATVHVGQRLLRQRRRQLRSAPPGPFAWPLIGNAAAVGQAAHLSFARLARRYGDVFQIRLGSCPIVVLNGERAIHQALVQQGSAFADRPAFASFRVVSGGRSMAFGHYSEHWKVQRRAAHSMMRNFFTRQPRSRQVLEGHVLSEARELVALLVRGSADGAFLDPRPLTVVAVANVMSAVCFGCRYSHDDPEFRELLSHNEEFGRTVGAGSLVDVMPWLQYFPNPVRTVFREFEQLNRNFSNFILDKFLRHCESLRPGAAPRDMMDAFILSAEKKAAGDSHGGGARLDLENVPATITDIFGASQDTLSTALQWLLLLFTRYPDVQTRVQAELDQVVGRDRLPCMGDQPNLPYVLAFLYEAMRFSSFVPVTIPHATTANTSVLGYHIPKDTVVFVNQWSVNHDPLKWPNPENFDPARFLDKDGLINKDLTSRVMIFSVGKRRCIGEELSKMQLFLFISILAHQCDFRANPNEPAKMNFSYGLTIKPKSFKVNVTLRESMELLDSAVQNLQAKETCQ
# Summary of the method: as §1, with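 “(Sacchrosomes). […]” for “(Sacchrosomes).”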
# CYP2D6 = CYP2D6 (Homo sapiens, UniProt P10635); experiment: Inhibition of recombinant human CYP2D6 expressed in baker's yeast-derived microsomes (Sacchrosomes) at 10 uM using 7-ethoxy-methyloxy-3-cyanocoumarin substrate by EROD assay relative to control; assay type: ADME; details: probe 7-ethoxy-methyloxy-3-cyanocoumarin
# Summary of the method: as §1, with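 “(Sacchrosomes). […]” for “(Sacchrosomes).”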
# CYP3A4 = CYP3A4 (Homo sapiens, UniProt P08684); experiment: Inhibition of recombinant human CYP3A4 expressed in baker's yeast-derived microsomes (Sacchrosomes) at 10 uM using dibenzylfluorescein substrate by EROD assay relative to control; assay type: ADME; details: probe dibenzylfluorescein
# Summary of the method: as §1, with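 “(Sacchrosomes). […]” for “(Sacchrosomes).”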
# CYP2C9 = CYP2C9 (Homo sapiens, UniProt P11712); experiment: Inhibition of recombinant human CYP2C9 expressed in baker's yeast-derived microsomes (Sacchrosomes) at 10 uM using 3-cyano-7-ethoxycoumarin substrate by EROD assay relative to control; assay type: ADME; details: probe 3-cyano-7-ethoxycoumarin
# Summary of the method: as §1, with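 “(Sacchrosomes). […]” for “(Sacchrosomes).”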
# CYP2C19 = CYP2C19 (Homo sapiens, UniProt P33261); experiment: Inhibition of recombinant human CYP2C19 expressed in baker's yeast-derived microsomes (Sacchrosomes) at 10 uM using 3-cyano-7-ethoxycoumarin substrate by EROD assay relative to control; assay type: ADME; details: probe 3-cyano-7-ethoxycoumarin
# Summary of the method: as §1, with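 “(Sacchrosomes). […]” for “(Sacchrosomes).”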
# CYP1A1 [2] = molecular target: T1, CYP1A1; experiment: Inhibition of human recombinant CYP1A1 expressed in HEK293 cells at 10 uM using 7-ethoxyresorufin substrate preincubated for 30 mins followed by substrate addition and measured after 60 mins by fluorescence assay relative to control; assay type: cell-based; details: HEK293 cells expressing human recombinant CYP1A1, probe 7-ethoxyresorufin
# Summary of the method: (§2)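 HEK293 cells adapted to suspension and transiently transfected with pcDNA3.1 plasmids carrying the individual CYP; 100×10^3 cells per well in triplicate. […] Fluorogenic substrate is then added at 5 μM and fluorescence read for 60 min.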
# Cytochrome P450 1A1 = molecular target: T4, Cytochrome P450 1A1 (Homo sapiens, UniProt P04798); experiment: Inhibition of human recombinant CYP1A1 expressed in HEK293 cells using 7-ethoxyresorufin substrate preincubated for 30 mins followed by substrate addition and measured after 60 mins by fluorescence assay relative to control; assay type: cell-based; summary of the method: as §2
# T4 sequence (P04798 whole entry): T1 sequence (P04798 whole entry)
# Cytochrome P450 1A2 = molecular target: T5, Cytochrome P450 1A2 (Homo sapiens, UniProt P05177); experiment: Inhibition of human recombinant CYP1A2 expressed in HEK293 cells using 3-cyano-7-ethoxycoumarin substrate preincubated for 30 mins followed by substrate addition and measured after 60 mins by fluorescence assay relative to control; assay type: ADME, cell-based; summary of the method: as §2
# T5 sequence (P05177 whole entry): T2 sequence (P05177 whole entry)
# Cytochrome P450 1B1 = molecular target: T6, Cytochrome P450 1B1 (Homo sapiens, UniProt Q16678); experiment: Inhibition of human recombinant CYP1B1 expressed in HEK293 cells using 7-ethoxyresorufin substrate substrate preincubated for 30 mins followed by substrate addition and measured after 60 mins by fluorescence assay relative to control; assay type: ADME, cell-based; summary of the method: as §2
# T6 sequence (Q16678 whole entry): T3 sequence (Q16678 whole entry)
# Cytochrome P450 2D6 = Cytochrome P450 2D6 (Homo sapiens, UniProt P10635); experiment: Inhibition of human recombinant CYP2D6 expressed in HEK293 cells using 7-ethoxy-methyloxy-3-cyanocoumarin substrate substrate preincubated for 30 mins followed by substrate addition and measured after 60 mins by fluorescence assay relative to control; assay type: ADME, cell-based; summary of the method: as §2
# Cytochrome P450 2C9 = Cytochrome P450 2C9 (Homo sapiens, UniProt P11712); experiment: Inhibition of human recombinant CYP2C9 expressed in HEK293 cells using 3-cyano-7-ethoxycoumarin substrate substrate preincubated for 30 mins followed by substrate addition and measured after 60 mins by fluorescence assay relative to control; assay type: ADME, cell-based; summary of the method: as §2
# Cytochrome P450 2C19 = Cytochrome P450 2C19 (Homo sapiens, UniProt P33261); experiment: Inhibition of human recombinant CYP2C19 expressed in HEK293 cells using 3-cyano-7-ethoxycoumarin substrate substrate preincubated for 30 mins followed by substrate addition and measured after 60 mins by fluorescence assay relative to control; assay type: ADME, cell-based; summary of the method: as §2
# Cytochrome P450 3A4 = Cytochrome P450 3A4 (Homo sapiens, UniProt P08684); experiment: Inhibition of human recombinant CYP3A4 expressed in HEK293 cells using dibenzylfluorescein substrate substrate preincubated for 30 mins followed by substrate addition and measured after 60 mins by fluorescence assay relative to control; assay type: ADME, cell-based
# Summary of the method: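 HEK293 cells adapted to suspension and transiently transfected with pcDNA3.1 plasmids carrying the individual CYP; 100×10^3 cells per well in triplicate. Fluorogenic substrate is then added at 5 μM and fluorescence read for 60 min.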
# Chain of CYP3A4 (P08684 whole entry): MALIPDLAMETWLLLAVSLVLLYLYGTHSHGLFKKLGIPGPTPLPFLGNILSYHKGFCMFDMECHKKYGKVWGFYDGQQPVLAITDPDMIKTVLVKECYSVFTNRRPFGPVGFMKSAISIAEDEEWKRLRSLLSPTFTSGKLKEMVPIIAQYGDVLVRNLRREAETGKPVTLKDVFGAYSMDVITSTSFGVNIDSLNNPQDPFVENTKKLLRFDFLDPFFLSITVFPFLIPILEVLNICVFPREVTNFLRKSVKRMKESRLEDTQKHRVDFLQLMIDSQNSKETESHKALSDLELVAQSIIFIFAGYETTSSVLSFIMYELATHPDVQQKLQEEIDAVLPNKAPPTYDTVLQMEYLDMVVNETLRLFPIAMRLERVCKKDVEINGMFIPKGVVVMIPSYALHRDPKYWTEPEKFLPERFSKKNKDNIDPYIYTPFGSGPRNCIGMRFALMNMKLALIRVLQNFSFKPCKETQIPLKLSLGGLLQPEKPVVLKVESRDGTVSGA
# Chain of Cytochrome P450 3A4 (P08684 whole entry): as above
# Chain of CYP2C9 (P11712 whole entry): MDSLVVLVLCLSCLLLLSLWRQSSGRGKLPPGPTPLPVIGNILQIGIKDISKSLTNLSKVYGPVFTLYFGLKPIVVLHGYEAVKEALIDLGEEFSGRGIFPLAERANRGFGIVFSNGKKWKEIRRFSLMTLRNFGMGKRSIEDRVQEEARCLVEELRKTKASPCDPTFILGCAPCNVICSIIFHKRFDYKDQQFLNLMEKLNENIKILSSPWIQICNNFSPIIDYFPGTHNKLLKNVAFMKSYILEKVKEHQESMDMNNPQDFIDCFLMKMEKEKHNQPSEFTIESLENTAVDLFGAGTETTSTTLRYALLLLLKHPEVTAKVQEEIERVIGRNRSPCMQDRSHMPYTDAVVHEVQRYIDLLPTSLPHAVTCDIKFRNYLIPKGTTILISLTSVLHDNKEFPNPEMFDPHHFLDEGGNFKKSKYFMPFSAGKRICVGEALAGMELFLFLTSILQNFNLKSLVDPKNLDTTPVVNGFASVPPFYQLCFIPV
# Chain of Cytochrome P450 2C9 (P11712 whole entry): as above
# Chain of CYP2D6 (P10635 whole entry): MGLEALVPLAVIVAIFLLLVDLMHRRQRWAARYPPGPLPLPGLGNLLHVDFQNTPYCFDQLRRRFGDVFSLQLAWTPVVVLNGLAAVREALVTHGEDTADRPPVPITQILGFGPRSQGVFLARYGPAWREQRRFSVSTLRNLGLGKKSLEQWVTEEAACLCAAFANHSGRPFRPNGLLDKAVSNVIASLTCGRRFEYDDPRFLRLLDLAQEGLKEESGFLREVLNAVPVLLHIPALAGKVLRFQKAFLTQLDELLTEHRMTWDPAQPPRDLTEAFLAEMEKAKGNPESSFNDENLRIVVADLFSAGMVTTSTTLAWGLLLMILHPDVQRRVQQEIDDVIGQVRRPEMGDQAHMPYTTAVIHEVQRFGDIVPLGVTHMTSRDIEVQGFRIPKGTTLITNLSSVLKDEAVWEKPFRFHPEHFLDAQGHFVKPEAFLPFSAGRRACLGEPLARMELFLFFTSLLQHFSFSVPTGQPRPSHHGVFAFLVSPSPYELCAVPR
# Chain of Cytochrome P450 2D6 (P10635 whole entry): as above
# Chain of CYP2C19 (P33261 whole entry): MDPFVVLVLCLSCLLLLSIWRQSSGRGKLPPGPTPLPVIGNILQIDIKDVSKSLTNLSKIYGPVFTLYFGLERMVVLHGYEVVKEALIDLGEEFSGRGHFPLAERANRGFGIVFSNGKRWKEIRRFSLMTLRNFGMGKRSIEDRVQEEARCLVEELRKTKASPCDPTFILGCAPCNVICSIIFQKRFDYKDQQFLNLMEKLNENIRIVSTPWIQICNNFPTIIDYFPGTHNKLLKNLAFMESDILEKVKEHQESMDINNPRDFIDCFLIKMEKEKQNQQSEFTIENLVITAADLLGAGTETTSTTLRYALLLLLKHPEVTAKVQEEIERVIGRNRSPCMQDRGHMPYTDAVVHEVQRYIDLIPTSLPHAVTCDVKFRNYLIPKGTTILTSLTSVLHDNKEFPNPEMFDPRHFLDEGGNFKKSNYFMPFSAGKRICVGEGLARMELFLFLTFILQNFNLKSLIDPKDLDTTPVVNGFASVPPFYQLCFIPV
# Chain of Cytochrome P450 2C19 (P33261 whole entry): as above
SMILES,inhibition at 10 µM (CYP1A1 [1]) [%],inhibition at 10 µM (CYP1A2) [%],inhibition at 10 µM (CYP1B1) [%],inhibition at 10 µM (CYP2D6) [%],inhibition at 10 µM (CYP3A4) [%],inhibition at 10 µM (CYP2C9) [%],inhibition at 10 µM (CYP2C19) [%],"inhibition at 1 h, 10 µM (CYP1A1 [2]) [%]",IC50 (Cytochrome P450 1A1) [nM],Ki (Cytochrome P450 1A1) [nM],IC50 (Cytochrome P450 1A2) [µM],Ki (Cytochrome P450 1A2) [µM],IC50 (Cytochrome P450 1B1) [µM],IC50 (Cytochrome P450 2D6) [µM],IC50 (Cytochrome P450 2C9) [µM],IC50 (Cytochrome P450 2C19) [µM],IC50 (Cytochrome P450 3A4) [µM]
CCOc1c2occc2cc2ccc(=O)oc12,89,,,,,,,,,,,,,,,,
COc1ccc(-c2cc(=O)c3c(O)c(OC)c(OC)cc3o2)cc1OC,80,90,70,13,9,7,5,96,1380,1420,0.9,0.78,2.5,> 10,> 10,> 10,> 10
COc1ccc2c(c1OC)C(OC)N(C)c1c-2ccc2cc3c(cc12)OCO3 (configuration not stated),90,7,10,11,6,4,3,80,3030,3250,8.93,9.16,7.7,> 10,> 10,> 10,> 10
CC(C)(O)C(O)COc1c2occc2cc2ccc(=O)oc12 (configuration not stated),72,,,,,,,,,,,,,,,,
O=c1ccc2ccc3occc3c2o1 [ANGELICIN],80,,,,,,,,,,,,,,,,
COc1ccc2cc3[n+](cc2c1OC)CCc1cc2c(cc1-3)OCO2 [BERBERINE CHLORIDE],48,,,,,,,,,,,,,,,,

# Continued, values first:
inhibition at 10 µM (CYP1A1 [1]) [%],inhibition at 10 µM (CYP1A2) [%],inhibition at 10 µM (CYP1B1) [%],inhibition at 10 µM (CYP2D6) [%],inhibition at 10 µM (CYP3A4) [%],inhibition at 10 µM (CYP2C9) [%],inhibition at 10 µM (CYP2C19) [%],"inhibition at 1 h, 10 µM (CYP1A1 [2]) [%]",IC50 (Cytochrome P450 1A1) [nM],Ki (Cytochrome P450 1A1) [nM],IC50 (Cytochrome P450 1A2) [µM],Ki (Cytochrome P450 1A2) [µM],IC50 (Cytochrome P450 1B1) [µM],IC50 (Cytochrome P450 2D6) [µM],IC50 (Cytochrome P450 2C9) [µM],IC50 (Cytochrome P450 2C19) [µM],IC50 (Cytochrome P450 3A4) [µM],SMILES
52,,,,,,,,,,,,,,,,,Cc1c(O)c2c(c(C(=O)/C=C/c3ccccc3)c1O)OC(C)(C)C=C2
69,,,,,,,,,,,,,,,,,C=CCOc1cc(OCC=C)c2ccc(=O)oc2c1
85 to 87,8,12,14,9,0,3,85,2230,1960,3.16,3.86,6.04,> 10,> 10,> 10,> 10,COc1c(C(=O)CC(=O)c2ccccc2)ccc2occc12
,,96,5,6,10,9,,,,,,,,,,,O=c1cc(-c2ccccc2)oc2c1ccc1ccccc12 [ALPHA-NAPHTHOFLAVONE]
